Bioassay records from PubChem.
RBBP9 inhibitor: human RBBP9 inhibitors, primary screen, biochemical, fluorescence polarization, FP-Rh probe, HTS; AID 1515, 2009; actives 0.2% (n = 220,000); inhibition, % at 7.94 µM; recombinant RBBP9; Serine hydrolase RBBP9 (Homo sapiens), O75884;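 active means inhibition above the campaign mean of all tested compounds plus 3 SD, cut at about 14% in these data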
Target sequence (O75884 whole entry, looked up): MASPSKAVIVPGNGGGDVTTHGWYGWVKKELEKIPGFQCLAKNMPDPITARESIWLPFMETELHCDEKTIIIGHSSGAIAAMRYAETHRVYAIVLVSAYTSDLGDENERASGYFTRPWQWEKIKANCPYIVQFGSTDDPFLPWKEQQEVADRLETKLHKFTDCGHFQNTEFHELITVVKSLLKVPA
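Test system – recombinant human RBBP9 · Input – RBBP9 2.5 µM in dispensing solution, pre-mixing · Medium – Tris buffer pH 8.0, NaCl, Pluronic · Schedule – preincubation 30 min plus labeling 45 min at 25 °C · Measured by – fluorescence polarization · Measure – % inhibition · Controls – DMSO and no-protein wells · Replicates – one well per compound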
p47phox inh: p47phox/p22phox peptide binding inhibitors, primary screen, biochemical, uHTS, NADPH oxidase regulatory subunit | actives 0.53% (n = 220,000) | AID 1274, 2008 | Neutrophil cytosol factor 1 (Homo sapiens), P14598 | fluorescence polarization, 2 h | inhibition, % at 24.7 µM
Target sequence (P14598 whole entry, looked up): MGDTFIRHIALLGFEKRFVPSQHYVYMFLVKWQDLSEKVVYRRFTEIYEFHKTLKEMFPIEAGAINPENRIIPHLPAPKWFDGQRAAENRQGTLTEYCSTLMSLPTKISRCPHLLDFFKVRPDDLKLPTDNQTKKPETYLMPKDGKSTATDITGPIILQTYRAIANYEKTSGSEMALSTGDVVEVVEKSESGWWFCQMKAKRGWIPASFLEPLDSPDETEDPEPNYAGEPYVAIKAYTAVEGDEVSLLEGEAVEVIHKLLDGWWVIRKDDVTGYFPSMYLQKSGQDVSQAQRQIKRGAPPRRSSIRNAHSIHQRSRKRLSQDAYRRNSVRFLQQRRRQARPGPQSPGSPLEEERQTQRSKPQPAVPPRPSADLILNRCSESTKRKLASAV
EBV gp42 block: Epstein-Barr virus gp42 inhibitors, primary screen, biochemical, uHTS, fluorescence polarization; Fluorescence polarization binding assay, mP read-out; actives 0.42% (n = 220,000); Glycoprotein 42 (Epstein-Barr virus (strain AG876)), Q1HVG2; AID 1085, 2008; inhibition, % (tested at 21.74 µM); in the data active means inhibition above about 50%
WT yeast gro inh: growth inhibition of WT strain, primary screen, mitochondrial fusion inhibitor project, WT and mutant strains, chemical genetic; mitochondrial fusion phenotypic screen; inhibition, % at 10 µM; actives 2.1% (n = 190,000); AID 1362, 2008; in the data active means inhibition above about 58%; tested in S. cerevisiae
eIF4E-4G inh: eIF4E–eIF4G protein interaction inhibitors, primary screen, biochemical, uHTS, TR-FRET, eIF4GI fragment; TR-FRET eIF4E-eIF4GI(517-606) binding, 2 h; actives 0.37% (n = 220,000); inhibition, % at 21.7 µM; Eukaryotic translation initiation factor 4E (Mus musculus) + Eukaryotic translation …; AID 782, 2007
14-3-3 Bad inh: inhibitors of 14-3-3 zeta/Bad binding, primary screen, biochemical, TR-FRET, bovine 14-3-3 zeta. inhibition, % at 21.7 µM. actives 0.71% (n = 220,000). TR-FRET 14-3-3zeta/Dy647-pBad peptide displacement, 1 h. 14-3-3 protein zeta/delta (Bos taurus), P63103;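 active means inhibition above about 70%, limit read from the data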
Numbers stand for hits; 0 = inactive; - = no result shown; + = active, no number; [ ] = remark or other dose. Compounds with a hit are over-represented: about 3.7% of the library has one in this group of screens.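 How the source made its calls, unless noted: active means inhibition above about 30% (limit read from the data); inactive means the rest.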

SMILES	RBBP9 inhibitor	p47phox inh	EBV gp42 block	WT yeast gro inh	eIF4E-4G inh	14-3-3 Bad inh
CC1CCc2c(sc3ncnc(NCCN4CCOCC4)c23)C1 (stereo not drawn)	-	0	0	0	50.5	0
Cc1cc(C)cc(C(=O)NC(=S)Nc2ccc(Cc3ccncc3)cc2)c1	0	0	0	0	0	0
CCOC(=O)c1sc(-c2ccccn2)nc1C	0	0	0	0	0	0
COc1ccc(C(C)C)cc1S(=O)(=O)N1CC(C)OC(C)C1 (stereo not drawn)	0	0	0	0	0	0
CCN(CC)S(=O)(=O)c1cc(F)ccc1OC	0	0	0	0	35.4	0
CCC(C)[C@H](NC(=O)N1CCCCCC1)C(=O)OC (stereo partly drawn)	0	0	0	-	0	0
COc1ccc(/C=N/NC(=O)c2cccc(Br)c2)cc1COc1ccccn1	0	0	0	-	0	0
CN(C)S(=O)(=O)c1ccccc1N=C=S	16	0	0	-	0	0
O=C(N1CCN(c2ccccn2)CC1)N1c2ccccc2Sc2ccccc21	0	0	0	72	0	0
NS(=O)(=O)c1cc(C(=O)OCC(=O)Nc2ccc(N3CCCCC3)cc2)ccc1Cl	0	0	0	-	0	0
CCNC(=O)c1ccc(C23CC4CC(CC(C4)C2)C3)o1	0	0	0	0	0	0
Cc1cc(C)c(S(=O)(=O)N2CCN(C(=O)N(C)C)CC2)c(C)c1	0	0	0	0	0	0
Cc1ccc2c(c1)C(=O)c1c(C(=O)O)cccc1-2	0	0	0	0	0	0
CCN1C(=O)C(CC(=O)Nc2c(C)cccc2C)Nc2cc(S(=O)(=O)N(C)C)ccc21 (stereo not drawn)	0	0	0	0	0	0
O=S1(=O)CC/C(=N/Nc2ccccn2)c2cc(F)ccc21	0	0	0	-	0	0
S=C(NCCC(c1ccccc1)c1ccccc1)Nc1cccc(Cl)c1	0	0	0	80.2	0	0
N/C(Cc1ccccc1)=N\OC(=O)c1cccc2ccccc12	0	0	0	81	0	0
Cc1ccc(-n2nnnc2SCC#N)cc1	0	0	0	0	0	71.4
NC(=O)c1ccc(NC(=O)CSc2nnc(-c3ccncc3)n2Cc2ccco2)cc1	0	0	0	-	0	0
Cc1nn2cc(-c3ccc(-c4ccccc4)cc3)nc2s1	0	0	0	0	0	0
Cc1cc2ccccn2c1C(=O)c1ccc(N/N=C/c2ccc(C(=O)O)cc2)c([N+](=O)[O-])c1	0	0	65	-	54	73
CN(NS(=O)(=O)c1ccc(Br)cc1)c1nc(C(F)(F)F)nc2ccccc12	0	0	0	77	0	0
CN(C)CCNC(=O)CNC(=S)N(Cc1ccccc1)Cc1ccccc1F	0	0	0	0	0	0
CCOC(=O)c1cn2nc(Oc3cccc(C(F)(F)F)c3)ccc2n1	0	0	0	-	0	0
CN(C)CCCN(C(=O)/C=C/c1cccs1)c1nc2ccc(F)cc2s1	0	0	0	86	0	0
SMILES	RBBP9 inhibitor	p47phox inh	EBV gp42 block	WT yeast gro inh	eIF4E-4G inh	14-3-3 Bad inh
CCN(CC)c1nc(-c2ccccc2)ncc1S(=O)(=O)c1ccc(C)cc1	0	0	0	62	0	0
COc1cc(/C=C2\CCCc3c2nc2ccccc2c3C(=O)O)cc(OC)c1O	0	0	0	-	0	0
CCOCCCNCc1ccc(OCCC(C)C)c(OC)c1	0	-	0	0	0	0
FC(F)(F)c1ccc(Oc2ccc3ccccc3c2Br)nc1	0	0	0	81	0	0
COc1cccc(/C=N/NC(=O)CNC(=O)COc2ccccc2)c1O	0	81.6	0	-	0	0
Cc1nc2c(C)cccc2cc1C(=O)N/N=C/c1ccc(C(=O)O)cc1	0	0	0	0	0	87
CN1CCc2c(sc(/N=C/c3cc(C(C)(C)C)ccc3O)c2C#N)C1	0	0	0	-	0	0
CCO[C@@H]1OC(C(=O)Nc2ccccc2)=C[C@H](c2ccc(C(F)(F)F)cc2)[C@H]1CCCO	0	0	0	0	0	0
O=[N+]([O-])c1cccnc1N1CCC(c2cc(-c3ccc(Cl)cc3Cl)n[nH]2)CC1	0	0	0	65.2	0	0
Cc1ccc(C)c(-n2nnnc2SCC(=O)NNC(=O)c2ccco2)c1	0	0	0	0	0	0
O=C1c2ccccc2-c2onc3ccc(NCc4ccco4)c1c23	0	0	129.8	65.8	0	0
O=C(O)c1ccc2ncsc2c1	0	0	0	-	0	82
Cc1nn2c(N3CCN(C(=O)c4ccco4)CC3)cc(C(C)(C)C)nc2c1-c1ccc(Cl)cc1	0	0	0	0	0	0
COC(=O)c1ccc(N2C(=O)CC(SCC(=O)Nc3ccc(OC)cc3)C2=O)cc1 (stereo not drawn)	0	0	0	-	0	0
NC(=O)c1c(NC(=O)Cn2nc(C(=O)O)c3ccccc3c2=O)sc2c1CCC2	0	0	0	-	0	0
CCOC(=O)C(=CNc1cc(C)ccc1-n1cccc1)C(=O)OCC	0	0	0	-	0	0
CC1CCc2nn(CC(=O)N3CCCCCC3)cc2C1 (stereo not drawn)	0	0	0	0	77[fluorescence artefact?]	0
COc1nc(N/N=C/c2ccc(-c3cccc([N+](=O)[O-])c3)o2)nc(N2CCOCC2)n1	0	76	92	0	0	74[fluorescence artefact?]
CCC(C)c1ccc(NC(=O)CN(C)CC(=O)Nc2cccc(OC)c2)cc1 (stereo not drawn)	0	0	0	0	0	0
S=C(Nc1ccc(Oc2ccccc2)cc1)NC1CCCCCC1	0	0	0	69	0	0
C=CCN(CC=C)C(=S)NC(=O)Cc1cccc2ccccc12	0	0	0	65	0	0
CCN1C(c2ccccc2)=C(c2ccccc2)S/C1=C/C=C1\SC(=S)N(C)C1=O	0	42.0	0	0	0	0
Cc1c2c(n3c(nc4ccccc43)c1C#N)N(Cc1cccnc1)CC2	0	-	-	-	-	-
O=C(Nc1ccc2oc(-c3ccc(Cl)c(Cl)c3)nc2c1)c1ncn[nH]1	0	0	0	0	0	74.6
Oc1nc(Nc2cccc(Cl)c2)sc1/C=C1\C=Nc2ccccc21	0	0	0	79	0	0
Cc1cccc(N2CCN(Cc3nc(-c4cccc(Cl)c4)oc3C)CC2)n1	0	0	0	62	0	0
Cc1cc2oc(=O)cc(CN3CCN(C/C=C/c4ccccc4)CC3)c2cc1O	0	0	0	0	0	0
